# Assay outcomes: PubChem, several laboratories
# RAD52 anneal inh: blocks human RAD52 DNA annealing; inhibition, % at 18.7 µM; P43351; 360,000 compounds, 0.46% hits; recombinant RAD52 DNA annealing, FRET fluorescence;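 active = every replicate showing at least 50% inhibition; inconclusive = mean inhibition at least 50% but not in every replicate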
# RAD54 branch: blocks human RAD54 Holliday junction branch migration. Q92698. FAM/BHQ fluorescence. inhibition, % at 10.4 µM. 360,000 compounds, 0.14% hits;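 active = mean normalized replicate activity at least 40 and at least half of replicates scoring 40 or more; inconclusive = only one of the two criteria met; inactive = mean below 40 and under half of replicates reaching 40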;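 note: 0% = median of neutral control wells and 100% = median of positive control wells; inhibitors cause a drop in the FAM fluorescence signal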
# Apaf1 inhib: inhibitors of human Apaf-1 apoptosome; reconstituted apoptosome caspase-3 activity, DEVD-Rh110 fluorescence; inhibition, % at 20 µM; 330,000 compounds, 0.71% hits; AID 489030; active = inhibition of at least 40% at 20 µM;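 note: plate controls were DMSO wells for no effect and DEVD-CHO caspase inhibitor wells for full effect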
#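 detection = Rh110 fluorescence intensity | test system = biochemical Apaf-1 apoptosome reconstitution | also added = cytochrome c and DEVD-Rh110 substrate | schedule = 30 min plus 50 min, RT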
# UBC13 polyUb: inhibitors of human UBC13 polyubiquitin chain formation. inhibition, % at 20 µM. TR-FRET. P61088. 330,000 compounds, 0.47% hits; in the data active = inhibition above about 45%, passing the limit was not always enough; inconclusive = no clear call, values can overlap the other calls
# Neddyl block: blocks human cullin neddylation; P61081+Q13564; TR-FRET cullin neddylation, biochemical; calls only at 25 µM; 360,000 compounds, 0.58% hits; in the data active = inhibition above about 36%
# Target sequence (P61081 whole entry, looked up): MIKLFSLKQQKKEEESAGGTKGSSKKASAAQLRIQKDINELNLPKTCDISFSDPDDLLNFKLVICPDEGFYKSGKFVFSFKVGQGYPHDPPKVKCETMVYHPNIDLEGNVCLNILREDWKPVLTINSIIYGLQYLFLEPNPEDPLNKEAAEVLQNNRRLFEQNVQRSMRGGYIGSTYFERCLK
# Target sequence (Q13564 whole entry, looked up): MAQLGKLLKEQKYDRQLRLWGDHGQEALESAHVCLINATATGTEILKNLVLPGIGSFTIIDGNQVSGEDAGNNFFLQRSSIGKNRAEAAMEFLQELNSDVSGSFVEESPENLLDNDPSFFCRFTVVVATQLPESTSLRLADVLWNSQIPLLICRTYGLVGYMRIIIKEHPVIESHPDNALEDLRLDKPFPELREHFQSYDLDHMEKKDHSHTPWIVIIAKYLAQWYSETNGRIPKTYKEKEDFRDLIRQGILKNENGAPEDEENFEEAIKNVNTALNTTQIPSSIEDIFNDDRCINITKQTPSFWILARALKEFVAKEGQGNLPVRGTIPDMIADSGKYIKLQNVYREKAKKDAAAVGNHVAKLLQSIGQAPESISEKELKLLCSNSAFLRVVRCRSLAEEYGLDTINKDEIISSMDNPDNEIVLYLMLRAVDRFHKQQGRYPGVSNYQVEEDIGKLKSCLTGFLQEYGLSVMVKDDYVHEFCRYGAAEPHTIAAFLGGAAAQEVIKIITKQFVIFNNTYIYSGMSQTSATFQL
# DNA FID counter: counter-screen for HCV NS3 helicase inhibitors: DNA intercalator displacement. inhibition, % at 7.9 µM. 290,000 compounds, 0.17% hits. AID 1845. DNA fluorescent intercalator displacement, fluorescence; in the data active = inhibition above about 37%;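 note: 0% = vehicle and 100% = reference compound; higher means more ethidium bromide displaced from hairpin DNA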
# Rad54 DNA ctr: counter-screen for Rad54 inhibitors: DNA binding compounds. 460 compounds, 8% hits. Acridine orange-DNA displacement, fluorescence polarization, 20 min. shares compounds with RAD54 branch. AID 651673. AC50, µM (top dose mostly 35 µM), inactives show at the top dose activity change, negative = DNA binding;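 active = signal drop giving an AC50 within twice the top valid tested concentration of each sample, actives reach about 35 µM in these data; inactive = activity opposite to expected, plus the rest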;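 note: polarization loss reports compound binding to salmon sperm DNA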
# Neddyl inh conf: cullin neddylation inhibition, confirmation; AID 652217; calls only at 25 µM; 1,800 compounds, 13% hits; shares compounds with Neddyl block; TR-FRET cullin neddylation biochemical assay; in the data active = inhibition above about 40%;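 note: neddylation substrate is the cullin 1 ring ligase complex with SKP2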
# RAD52 DNA ctr: DNA binding artifact in RAD52 counter-screen | shares compounds with RAD52 anneal inh | Salmon sperm DNA/acridine orange FP displacement | AC50, µM | 1,000 compounds, 8% hits;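 active = fitted half-maximal concentration for signal loss at or below twice the highest dose tested, in every separate run, actives reach about 64 µM in these data; inconclusive = runs disagree, or flat partial signal loss, or poor fit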
# An asterisk follows results filed as active; i = inactive; ? = inconclusive; · = no result given; + = active, no number. Hits are enriched below; roughly 1.6% of the tested compounds scored in any of these assays.
SMILES,RAD52 anneal inh,RAD54 branch,Apaf1 inhib,UBC13 polyUb,Neddyl block,DNA FID counter,Rad54 DNA ctr,RAD52 DNA ctr,others
C[C@H]1CN([C@@H](C)CO)C(=O)c2cccc(NC(=O)c3ccncc3)c2O[C@@H]1CN(C)S(=O)(=O)c1cn(C)cn1,-12,-4,·,·,·,·,·,·,
Nc1nc(O)c(N=Nc2ccc(S(N)(=O)=O)cc2)c(=O)[nH]1,-5,·,-10,-15,·,3,·,·,
Clc1ccc2[nH]c3c(NCCCN4CCOCC4)ncnc3c2c1,·,?,13,17,+,38*,-1%,·,Neddyl inh conf=i
CN1CCN(CC(=O)Nc2nc(-c3c[nH]c4ccccc34)cs2)CC1,96*,93*,4,26,i,18,-8%,i,
Cc1c(OCC(=O)NC2CC(C)(C)NC(C)(C)C2)ccc2c1oc(=O)c1ccccc12,72*,67*,11,31,·,32,i,i,
CC(C)NC(=O)N1[C@@H]2CN(C(=O)Nc3ccccc3)c3ccccc3[C@@H]2[C@@H]1CO,-4,-5,·,·,·,·,·,·,
COc1ccc2c(c1)c1ncn(CCN3CCCC3)c(=O)c1n2C,·,59*,7,1,·,19,3%,·,
CO[C@@H]1CN(C)C(=O)c2ccc(NC(=O)c3ccccc3F)cc2OC[C@H](C)N(CC2CC2)C[C@@H]1C,-3,8,·,·,·,·,·,·,
CCCC(=O)Nc1ccc2c(c1)OC[C@H](C)N(C(=O)CC)C[C@H](C)[C@H](OC)CN(C)C2=O,-6,-19,·,·,·,·,·,·,
CCN1CCN(c2cc(C)c3cc(NC(=S)N4CCC5(CC4)OCCO5)ccc3n2)CC1,56*,?,-7,-3,i,17,-12%,i,
CCCNC(=O)N1[C@@H](CO)[C@H](c2ccc(C3=CCCC3)cc2)[C@@H]1CNC(C)=O,·,2,·,·,·,·,·,·,
Cc1cc(C)cc(OCC(O)CN2CCC(CN3C(=O)c4cccc5cccc(c45)C3=O)CC2)c1 (stereo not drawn),95*,66*,33,45,i,·,-15%,i,
CC(C)CC#Cc1ccc([C@H]2[C@H]3CN(C(=O)c4ccc5c(c4)OCO5)CCCCN3[C@H]2CO)cc1,-27,0,·,·,·,·,·,·,
Cn1nc(-c2ccccc2)cc1NS(=O)(=O)c1ccc(C#N)cc1,-7,?,-9,12,i,-16,-8%,·,
CC(=O)c1ccc(S(=O)(=O)N(CCCO)Cc2cc3cc4c(cc3[nH]c2=O)OCCO4)cc1,-9,-6,3,-5,i,-9,·,·,
CCOC(=O)c1cnc2ccc(OC)cc2c1Nc1ccc(N2CCN(C)CC2)cc1,88*,72*,12,17,i,44*,4%,i,
CNC[C@@H]1Oc2cc(C#Cc3ccccc3F)ccc2S(=O)(=O)N([C@@H](C)CO)C[C@H]1C,-11,2,·,·,·,·,·,·,
NCc1csc(Nc2nncc3ccccc23)n1,30,75*,·,·,i,·,-8%,·,
Cc1nc2ccccc2c2oc(C(=O)NCCN3CCN(C)CC3)cc12,20,?,11,-12,i,19,-13%,·,
O=C(C1CC1)N1CC2(C1)[C@@H](c1ccccc1)[C@@H](CO)N2Cc1nccs1,-3,·,·,·,·,·,·,·,
CCN(c1ccccc1)S(=O)(=O)c1cc(NC(=O)Nc2ccccc2C#N)ccc1Cl,-3,·,13,-4,i,-8,·,·,
CNC[C@H]1Oc2ncc(-c3cccc(F)c3)cc2C(=O)N([C@H](C)CO)C[C@H]1C,2,7,·,·,·,·,·,·,
O=C(O)CC(NC(=O)C1c2ccccc2Oc2ccccc21)c1ccc(OC2CCCC2)cc1 (stereo not drawn),-8,·,-2,-5,i,-28,·,·,
Cc1cc(N2CCN(C)CC2)nc2ccc(NC(=S)NCCCN3CCN(C)CC3)cc12,82*,78*,12,3,i,36,-6%,i,
C#CCOCCOCCOCCNc1nc(N2CCOCC2)nc(N2CCN(C(=O)[C@H](CCCN=C(N)N)n3cc(C(N)[C@@H](C)CC)nn3)CC2)n1 (stereo partly drawn),35,-22,25,30,i,·,·,·,
SMILES,RAD52 anneal inh,RAD54 branch,Apaf1 inhib,UBC13 polyUb,Neddyl block,DNA FID counter,Rad54 DNA ctr,RAD52 DNA ctr,others
CC1=NN(c2cccc(C(=O)O)c2)C(=O)/C1=C\C=C/c1ccccc1,4,·,16,-22,i,-19,·,·,
O=C1NCCCc2c1oc1ccc(O)cc21,·,1,1,-6,i,1,·,·,
CCNC(=O)C[C@H]1CC[C@H]2[C@@H](COC[C@@H](O)CN2C(=O)Nc2c(C)noc2C)O1,1,4,·,·,·,·,·,·,
O=C1c2cccc3cc([N+](=O)[O-])cc(c23)C(=O)N1CCN1CCCC1,82*,98*,0,-46,i,72*,34µM*,25µM*,
N#CC1=C(N)Oc2n[nH]c(-c3ccccc3)c2C1c1cccnc1 (stereo not drawn),·,6,2,-11,i,-1,·,·,
C[C@H](CO)N1C[C@H](C)[C@@H](CN(C)Cc2ccc(-c3ccccc3)cc2)Oc2ccc(NC(=O)Cc3cn(C)c4ccccc34)cc2C1=O,29,·,·,·,·,·,·,·,
COCC#Cc1ccc(CC[C@H]2O[C@H]3CC[C@H](CO)O[C@H]3C[C@H]2n2cc(C3(O)CCCC3)nn2)cc1,0,·,·,·,·,·,·,·,
CN(C)CCN(C(=O)CN1C(=O)c2ccccc2C1=O)c1nc2cc3c(cc2s1)OCO3,58*,60*,15,-11,i,27,-9%,i,
CCN(CC)CCNC(=S)Nc1ccc2nc(N3CCN(C)CC3)cc(C)c2c1,87*,85*,2,7,i,44*,-14%,i,
CCN(CC)CCCNC(=O)c1ccc2c3n(nc2c1)-c1ccc(Cl)cc1CO3,65*,52*,11,7,i,·,-4%,i,
C/C=C(\C)C(=O)NCCN1C2=NC[C@@H](C)N2C[C@H]1Cc1ccc(O)cc1,11,-23,-4,4,i,2,·,·,
COc1ccc(CCNC(=O)c2cc3c(=O)n4ccccc4nc3n(CCCN3CCOCC3)c2=N)cc1OC,54*,?,-9,-9,i,46*,14%,i,
CCN1CCN(c2ccc(Nc3ccnc4ccccc34)cc2)CC1,95*,78*,-5,15,i,·,-12%,i,
COc1ccc(-c2cc3nc(NCCN4CCCC4)n(C)c(=O)c3s2)cc1OC,84*,70*,·,·,+,·,0%,i,Neddyl inh conf=+
CC(=O)Nc1cc(-c2cccc(C(=O)NCCN(C)C)c2)cn2c(-c3ccccc3)cnc12,90*,64*,·,·,i,·,4%,i,
